Results pooled from the literature.
Lines come from different studies, so protocols differ.
Method: competition with immobilised ligand
RPS6KA2 N-terminal kinase domain: Ribosomal protein S6 kinase alpha-2, N-terminal kinase domain (RPS6KA2, Homo sapiens, UniProt Q15349)
RPS6KA2 C-terminal kinase domain: Ribosomal protein S6 kinase alpha-2, C-terminal kinase domain (RPS6KA2, Homo sapiens, UniProt Q15349)

SMILES | target | observed | tested at | remaining binding [%]
COc1cnc(Nc2cccc(S(N)(=O)=O)c2)nc1N1CCN(c2ccccc2)C(=O)C1 | RPS6KA2 N-terminal kinase domain | binding | 1 µM | 96
O=C(Nc1cccnn1)N1CCC(=Cc2cccc(Oc3ccc(C(F)(F)F)cn3)c2)CC1 | RPS6KA2 C-terminal kinase domain | cell-free assay | 1 µM | 100
CNC(=O)[C@@H]1CC[C@@H](n2c(-c3ccc4cnccc4c3)nc3ccc(C(=O)NCc4cccc(C(N)=O)c4)cc32)C1 | RPS6KA2 N-terminal kinase domain | binding | 1 µM | 100
Cc1cnc(Nc2ccc(C(=O)N3CCC(N4CCCC4)CC3)cc2)nc1-c1cc2ccccc2s1 | RPS6KA2 N-terminal kinase domain | binding | 1 µM | 100
COCCOc1nc(-c2ccc(Cl)nc2)nc2c1CN(C(=O)c1ncn3ccccc13)CC2 | RPS6KA2 C-terminal kinase domain | cell-free assay | 0.1 µM | 100
O=C(c1ccc(Nc2ncc(Cl)c(-c3ccc(Cl)s3)n2)cc1)N1CCC(N2CCCC2)CC1 | RPS6KA2 C-terminal kinase domain | binding | 1 µM | 71
COc1cnc(Nc2cccc(S(N)(=O)=O)c2)nc1N1CCN(c2ccccc2)CC1 | RPS6KA2 C-terminal kinase domain | binding | 1 µM | 84
Nc1ncc2c(n1)-c1c([nH]c3ccc(C#CC4CC4)cc13)CCCC2 | RPS6KA2 C-terminal kinase domain | binding | 1 µM | 92
CCS(=O)(=O)c1cc2cc(C[C@](O)(CC(C)(C)c3ccc(F)cc3C(N)=O)C(F)(F)F)[nH]c2cn1 | RPS6KA2 C-terminal kinase domain | cell-free assay | 1 µM | 81
O=C(c1ccc(Nc2ncc(Cl)c(-c3cc4ccccc4s3)n2)cc1)N1CCC(N2CCCC2)CC1 | RPS6KA2 N-terminal kinase domain | binding | 1 µM | 100
F[C@@H]1CCN(c2nccc(-c3cnn4ncccc34)n2)C1 | RPS6KA2 C-terminal kinase domain | binding | 1 µM | 91
O=C(NCC1CCOCC1)c1n[nH]cc1NC(=O)c1c(F)cccc1F | RPS6KA2 C-terminal kinase domain | binding | 1 µM | 100
Cc1c(NC(=O)c2cc(C(N)=O)nc3cc(F)ccc23)c(C(F)(F)F)nn1Cc1ccc(C#N)cc1 | RPS6KA2 C-terminal kinase domain | cell-free assay | 1 µM | 86
CCN1CCN(Cc2ccc(C(=O)Nc3ccc(C)c(Oc4ccc5c(c4)CC(=O)N5)c3)cc2C(F)(F)F)CC1 | RPS6KA2 C-terminal kinase domain | binding | 1 µM | 91
FC(F)(F)Oc1cccc(-c2cnc3ccc(-c4ccncc4)nn23)c1 | RPS6KA2 N-terminal kinase domain | binding | 5 µM | 79
O=C(Nc1c[nH]nc1C(=O)NC1CCNCC1)c1cc(F)cc(F)c1 | RPS6KA2 N-terminal kinase domain | binding | 1 µM | 100
O=C(NCCCN1CCOCC1)c1ccc(Nc2ncc(Cl)c(-c3ccc(Cl)s3)n2)cc1 | RPS6KA2 C-terminal kinase domain | binding | 1 µM | 63

SMILES | target | observed | tested at | remaining binding [%]
COc1ccnn2ncc(-c3ccnc(N(C)C)n3)c12 | RPS6KA2 C-terminal kinase domain | binding | 1 µM | 100
CC(C)CC(=O)N1CCc2nc(-c3ccc(Br)cc3)nc(N(C)Cc3ccccc3)c2C1 | RPS6KA2 C-terminal kinase domain | cell-free assay | 0.1 µM | 100
c1cncc(-c2cccc(Nc3nccc(NC4CCCCC4)n3)c2)c1 | RPS6KA2 N-terminal kinase domain | binding | 10 µM | 44
CO[C@H]1CC[C@H](CNc2ccc(S(=O)(=O)NC(=O)c3ccc(N4CCN(CC5=C(c6ccc(Cl)cc6)CC(C)(C)CC5)CC4)cc3Oc3cnc4[nH]ccc4c3)cc2[N+](=O)[O-])CC1 | RPS6KA2 N-terminal kinase domain | cell-free assay | 1 µM | 97
COc1cc(C(=O)N2CCC(N3CCN(C)CC3)CC2)ccc1Nc1ncc2c(n1)N(C)c1ccccc1C(=O)N2C | RPS6KA2 C-terminal kinase domain | binding | 10 µM | 7.5
CN(C)c1nccc(-c2cnc3ncccn23)n1 | RPS6KA2 N-terminal kinase domain | binding | 1 µM | 83
O=C(NCCCN1CCOCC1)c1ccc(Nc2nccc(-c3cc4ccccc4s3)n2)cc1 | RPS6KA2 C-terminal kinase domain | binding | 1 µM | 16
C[C@@H](c1ccc(-n2cnc3c(N)ncnc32)cc1)N1CCc2nn(C)c(Cc3ccccc3)c2C1=O | RPS6KA2 N-terminal kinase domain | binding | 0.1 µM | 96
Nc1cnc(N2CCc3cc(S(=O)(=O)Nc4c(F)cc(Cl)cc4F)cc(N4CCCC4=O)c32)nc1 | RPS6KA2 N-terminal kinase domain | cell-free assay | 1 µM | 88
CN(C)c1nccc(-c2cnn3ncccc23)n1 | RPS6KA2 N-terminal kinase domain | binding | 1 µM | 100
COc1ncc2cc3ccccc3nc2c1C#N | RPS6KA2 C-terminal kinase domain | cell-free assay | 5 µM | 94
CN(CCCC(F)(F)F)c1nccc(-c2cnn3ncccc23)n1 | RPS6KA2 C-terminal kinase domain | binding | 1 µM | 100
C[C@@H](c1cccc(C#N)c1)n1cc(Cl)cc(C(N)=O)c1=N | RPS6KA2 C-terminal kinase domain | cell-free assay | 1 µM | 100
N[C@@H]1CCN(c2nccc(-c3cnn4ncccc34)n2)C1 | RPS6KA2 C-terminal kinase domain | binding | 1 µM | 100
O=C(c1ccc(Nc2nccc(-c3cc4ccccc4s3)n2)cc1)N1CCC(N2CCCC2)CC1 | RPS6KA2 N-terminal kinase domain | binding | 1 µM | 100
C[C@@H]1CCN(c2nccc(-c3cnn4ncccc34)n2)C1 | RPS6KA2 N-terminal kinase domain | binding | 1 µM | 79
C=CC(=O)N1CCC(C(=O)NCC(=O)N2CCN(c3nc(-c4cnc(N)nc4C(F)F)nc(N4CCOCC4)n3)CC2)CC1 | RPS6KA2 C-terminal kinase domain | binding | 1 µM | 93
